Assay results from ChEMBL document CHEMBL1153986, “Novel approach for chemotype hopping based on annotated databases of chemically feasible fragments and a prospective case study: new melanin concentrating hormone antagonists” (J Med Chem, 2009).

Assays:
[1] = target: T1, Melanin-concentrating hormone receptor 1 (Homo sapiens, UniProt Q99705); assay: Antagonist activity at MCH1R; type: functional
Outline: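 MCH-1 receptor-expressing CHO cells seeded 24 h before (5000 cells/well), loaded with calcium assay kit containing 10 mM probenicide for 90 min at 37 °C, 5% CO2. Serial dilutions of compound added, 20 min at room temperature in the dark, then submaximal MCH challenge; intracellular calcium change recorded on FLIPR III.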

[2] = target: T1, Melanin-concentrating hormone receptor 1
[3] = target: T1, Melanin-concentrating hormone receptor 1; assay: Antagonist activity at MCH1R by [35S]GTPgammaS binding assay; type: functional

T1 sequence (Q99705 whole entry): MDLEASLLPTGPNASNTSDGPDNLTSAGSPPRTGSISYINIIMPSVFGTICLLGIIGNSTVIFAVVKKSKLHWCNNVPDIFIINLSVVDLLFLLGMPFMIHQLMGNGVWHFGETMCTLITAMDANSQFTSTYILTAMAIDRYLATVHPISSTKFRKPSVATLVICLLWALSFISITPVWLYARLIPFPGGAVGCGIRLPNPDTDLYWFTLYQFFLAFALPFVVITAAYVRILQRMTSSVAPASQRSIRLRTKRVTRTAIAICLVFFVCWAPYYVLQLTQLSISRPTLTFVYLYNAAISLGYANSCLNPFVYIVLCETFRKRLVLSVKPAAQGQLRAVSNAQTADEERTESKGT

## C(=C\c1ccc(-c2nnc(CSCCOc3ccccc3)o2)cc1)/CN1CCCC1
[1]
  Activity: 1.9 nM

## CN(C)CCOc1ccc(-n2ccn(-c3ccc(Oc4ccccc4)cc3)c2=O)cc1
[1]
  IC50: > 100 nM

## COc1cc(-n2ccnc(NCCc3ccccc3)c2=O)ccc1OCCN1CCCC1
[2]
  IC50: 45.7 nM

## COc1cc(-n2nnc3cc(-c4ccc(Cl)cc4)sc3c2=O)ccc1N1CC[C@@H](O)C1
[1]
  IC50: > 5000 nM

## Cn1cc(CCN2CCCC2)c2ccc(-n3ccc4nc(-c5ccc(Cl)cc5)sc4c3=O)cc21
[1]
  Ki: 3.16 nM

## CN[C@@H]1CCN(c2ccc(-n3ccc4cc(-c5ccc(C(F)(F)F)cc5)sc4c3=O)cn2)C1
[1]
  Ki: 3.3 nM

## O=c1cc(/C=C/c2ccccc2)ccn1-c1ccc(OCCN2CCCC2)cc1
[1]
  Activity: 1.5 nM

## COc1cc(-n2ccnc(CCCc3ccccc3)c2=O)ccc1OCCN1CCCC1
[2]
  IC50: 105 nM

## CN(C)CC1CCc2cc(NC(=O)c3ccc(-c4ccc(F)cc4)cc3)ccc2C1 (centres undefined)
[3]
  IC50: 19 nM

## CCN(CC)Cc1ccc2c(c1)CCC(N1CCN(CCc3ccc(F)cc3)CC1=O)C2 (centres undefined)
[1]
  Ki: 3 nM

## CC(C)N(C)c1nc2cc(-c3noc(COCc4ccc(Cl)cc4)n3)ccc2[nH]1
[1]
  IC50: 7 nM

## COc1cc(-c2cnc3[nH]c(-c4ccc(Cl)cc4)cn3c2=O)ccc1OCCN1CCCC1
[1]
  Ki: 77 nM

## COc1cc(-n2ccnc(OCCc3ccccc3)c2=O)ccc1OCCN1CCCC1
[2]
  IC50: 83.2 nM

## COc1cc(-n2cnc3cc(-c4ccccc4)ccc3c2=O)ccc1OCCN1CCCC1
[1]
  Activity: 2.1 nM
